Source: ChEMBL document CHEMBL3621183, “Discovery and crystallography of bicyclic arylaminoazines as potent inhibitors of HIV-1 reverse transcriptase” (Bioorg Med Chem Lett, 2015)
≈ marks a conversion by molar mass, not a printed value.

How the values were obtained:
MT2 = experiment: Cytotoxicity against human MT2 cells assessed as growth inhibition by MTT assay; assay type: cell-based
[1] = test system: Human immunodeficiency virus 1; experiment: Antiviral activity against HIV1 3B harboring reverse transcriptase K103N/Y181C double mutant infected in human MT2 cells assessed as protection against viral infection by MTT assay; assay type: functional, organism-based
Summary of the method: (§1)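 MT-2 human T-cells infected with the HIV-1 IIIB strain carrying the listed RT mutation. […] Triplicate samples at each concentration. Compounds were >95% pure by HPLC.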

[2] = test system: Human immunodeficiency virus 1; experiment: Antiviral activity against HIV1 3B harboring reverse transcriptase Y181C mutant infected in human MT2 cells assessed as protection against viral infection by MTT assay; assay type: functional, organism-based; summary of the method: as §1
[3] = test system: Human immunodeficiency virus 1; experiment: Antiviral activity against wild type HIV1 3B infected in human MT2 cells assessed as protection against viral infection by MTT assay; assay type: functional, organism-based; conditions: Human immunodeficiency virus 1, 3B
Summary of the method: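 HIV-1 IIIB strain tested in MT-2 human T-cells. […] Triplicate samples at each concentration.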

[4] = Aqueous solubility of the compound in Britton-Robinson buffer at pH 6.5 at 25 degC by shake flask method; assay type: physicochemical
Summary of the method: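 Shake-flask method. Supernatant collected through a 0.2 μm syringe filter and quantified by UV-vis spectrophotometry.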

[5] = Human immunodeficiency virus 1, 3B, MT2, read-out: EC50

SMILES | CC50 (MT2) [nM] | EC50 [1, 5] [nM] | EC50 [2, 5] [nM] | EC50 [3] [nM] | solubility thermodynamic [4] [µg/mL] | EC50 ([1]; mt2) | EC50 ([2]; mt2)
N#Cc1ccc(Nc2nc(Nc3ccc4cc(C#N)ccc4c3F)nc(OCCCN3CCOCC3)n2)cc1 | 3800 | 180 | 160 | 36 | – | – | –
N#Cc1ccc(Nc2ncnc(Nc3c(F)cc4cc(C#N)ccc4c3F)n2)cc1 | > 100000 | 65 | 7 | 1.2 | – | – | –
Cc1cn2cc(C#N)cc2c(C)c1Nc1ncnc(Nc2ccc(C#N)cc2)n1 | 16000 | 32 | 7.1 | 0.52 | 33.1 (≈ 87 µM) | – | –
N#Cc1ccc(Nc2nccc(Nc3ccc4cc(C#N)ccc4c3F)n2)cc1 | 45000 | 790 | 70 | 6 | – | – | –
N#Cc1ccc(Nc2nccc(Nc3cc4cc(C#N)cn4cc3F)n2)cc1 | 76000 | 4600 | 1600 | 200 | – | – | –
Cc1c(Nc2nc(Nc3ccc(C#N)cc3)nc(OCCCN3CCOCC3)n2)ccc2cc(C#N)ccc12 | 5900 | 98 | 58 | 21 | – | – | –
Cc1cc2cc(C#N)ccc2c(C)c1Nc1ncnc(Nc2ccc(C#N)cc2)n1 | 9500 | 7 | 1.3 | 1.1 | 28.7 (≈ 73.3 µM) | – | –
Cc1cn2cc(C#N)cc2c(C)c1Nc1nc(Cl)nc(Nc2ccc(C#N)cc2)n1 | 38000 | – | – | 14000 | – | Not Active | Not Active
Cc1cn2cc(C#N)cc2cc1Nc1ccnc(Nc2ccc(C#N)cc2)n1 | 72000 | 6200 | 510 | 30 | – | – | –
N#Cc1ccc(Nc2ncnc(Nc3c(F)cn4cc(C#N)cc4c3F)n2)cc1 | 20000 | 2200 | 230 | 2.7 | – | – | –
Cc1c(Nc2ccnc(Nc3ccc(C#N)cc3)n2)ccc2cc(C#N)ccc12 | > 100000 | 130 | 8.5 | 7 | – | – | –
Cc1cc2cc(C#N)ccc2c(C)c1Nc1nc(Nc2ccc(C#N)cc2)nc(OCCCN2CCOCC2)n1 | 17000 | 16 | 36 | 17 | – | – | –
N#Cc1ccc(Nc2nccc(Nc3ccc4cc(C#N)ccc4c3)n2)cc1 | > 100000 | 520 | 170 | 24 | – | – | –
N#Cc1ccc(Nc2nccc(Nc3c(F)cc4cc(C#N)ccc4c3F)n2)cc1 | 4800 | 50 | 6 | 1.8 | – | – | –
Cc1cc2cc(C#N)ccc2c(C)c1Nc1nc(Cl)nc(Nc2ccc(C#N)cc2)n1 | 7500 | 67 | 41 | 2.3 | – | – | –
N#Cc1ccc(Nc2nc(Nc3ccc4cc(C#N)ccc4c3)nc(OCCCN3CCOCC3)n2)cc1 | 1200 | 150 | – | 120 | – | – | Not Active
N#Cc1ccc(Nc2nccc(Nc3c(F)cn4cc(C#N)cc4c3F)n2)cc1 | 1000 | – | 98 | 1.4 | – | Not Active | –
Cc1c(Nc2ccnc(Nc3ccc(C#N)cc3)n2)ccn2cc(C#N)cc12 | > 100000 | 170 | 26 | 1.4 | – | – | –
Cc1cn2cc(C#N)cc2c(C)c1Nc1ccnc(Nc2ccc(C#N)cc2)n1 | 10100 | 39 | 0.57 | 1 | 8.2 (≈ 21.6 µM) | – | –
Cc1cc2cc(C#N)ccc2c(C)c1Nc1ccnc(Nc2ccc(C#N)cc2)n1 | 7800 | 6.9 | 2.2 | 2.9 | 12.2 (≈ 31.2 µM) | – | –
N#Cc1ccc(Nc2nccc(Nc3ccn4cc(C#N)cc4c3)n2)cc1 | > 100000 | – | – | 200 | – | Not Active | Not Active
Cc1c(Nc2nc(Nc3ccc(C#N)cc3)nc(OCCCN3CCOCC3)n2)ccn2cc(C#N)cc12 | 10000 | – | – | 1900 | – | Not Active | Not Active
